Experimental data published in PMC9732910 (Genes & Development, 2022).
“Also recorded” adds a separate entry of the source. *1 amine or outer side, *2 acyl side, *3 side chain or, on linkers, in order; H or OH if unused. Where a SMILES comes first, the peptide text is derived from it. Bridges are numbered along the chain shown (N, C = ends). Primed or numbered codes have the meaning given here. Where no end group is shown, it is not given here. The star is where a group is joined. Lys(Biotin) = O=C(CCCC[C@@H]1SC[C@@H]2NC(=O)N[C@@H]21)NCCCC[C@H](N[*:1])C(=O)[*:2]; PEG3′ = PEG3 spacer coupled to the N-terminus before Fmoc-Lys(Biotin); FITC = O=C1OC2(c3ccc(O)cc3Oc3cc(O)ccc32)c2ccc(NC(=S)*)cc21; mXylylene = c1cc(C[*:1])cc(C[*:2])c1

T1: KLHL20^H499G (Homo sapiens, UniProt Q9Y2M5, H499G)
T1 sequence (Q9Y2M5 317-603 H499G): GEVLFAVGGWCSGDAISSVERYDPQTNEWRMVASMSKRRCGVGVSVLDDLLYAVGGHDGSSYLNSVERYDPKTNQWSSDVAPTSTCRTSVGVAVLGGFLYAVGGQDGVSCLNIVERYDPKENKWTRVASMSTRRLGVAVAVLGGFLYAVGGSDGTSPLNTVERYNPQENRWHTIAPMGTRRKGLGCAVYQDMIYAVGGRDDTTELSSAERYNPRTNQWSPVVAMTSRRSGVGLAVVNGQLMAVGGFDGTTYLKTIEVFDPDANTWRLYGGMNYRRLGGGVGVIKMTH

T2: KLHL12 (Homo sapiens, UniProt Q53G59)
T2 sequence (Q53G59 1-568): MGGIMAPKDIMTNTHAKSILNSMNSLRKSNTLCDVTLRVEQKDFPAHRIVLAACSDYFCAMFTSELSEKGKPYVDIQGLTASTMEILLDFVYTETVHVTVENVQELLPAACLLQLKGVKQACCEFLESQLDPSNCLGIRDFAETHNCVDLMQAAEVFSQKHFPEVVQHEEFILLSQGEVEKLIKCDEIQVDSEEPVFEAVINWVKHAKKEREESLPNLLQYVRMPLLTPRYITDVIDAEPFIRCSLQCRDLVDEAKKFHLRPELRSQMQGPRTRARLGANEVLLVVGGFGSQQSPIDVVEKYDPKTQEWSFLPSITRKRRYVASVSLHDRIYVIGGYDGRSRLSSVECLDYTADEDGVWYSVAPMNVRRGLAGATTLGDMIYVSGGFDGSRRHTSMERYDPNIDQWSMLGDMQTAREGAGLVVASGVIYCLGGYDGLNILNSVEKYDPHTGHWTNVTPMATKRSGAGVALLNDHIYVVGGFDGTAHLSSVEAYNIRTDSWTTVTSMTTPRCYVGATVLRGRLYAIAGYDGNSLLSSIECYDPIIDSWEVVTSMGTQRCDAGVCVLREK

T3: KLHL20 (Homo sapiens, UniProt Q9Y2M5)
T3 sequence (Q9Y2M5 1-609): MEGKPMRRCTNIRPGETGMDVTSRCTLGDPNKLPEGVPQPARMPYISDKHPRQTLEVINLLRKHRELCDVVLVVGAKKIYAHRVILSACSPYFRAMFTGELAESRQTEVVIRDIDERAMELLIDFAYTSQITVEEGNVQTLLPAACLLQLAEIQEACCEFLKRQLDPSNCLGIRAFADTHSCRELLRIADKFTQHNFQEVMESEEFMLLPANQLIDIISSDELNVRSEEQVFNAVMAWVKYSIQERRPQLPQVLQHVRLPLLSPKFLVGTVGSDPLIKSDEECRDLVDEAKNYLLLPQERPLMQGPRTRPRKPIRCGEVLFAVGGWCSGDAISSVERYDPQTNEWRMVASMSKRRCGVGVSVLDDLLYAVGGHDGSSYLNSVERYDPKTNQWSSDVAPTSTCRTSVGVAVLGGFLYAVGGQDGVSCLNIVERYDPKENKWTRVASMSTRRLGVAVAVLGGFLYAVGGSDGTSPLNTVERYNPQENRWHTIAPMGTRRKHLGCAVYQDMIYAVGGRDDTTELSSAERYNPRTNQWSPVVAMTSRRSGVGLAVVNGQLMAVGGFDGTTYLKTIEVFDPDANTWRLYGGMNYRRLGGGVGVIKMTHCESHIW

T4: KLHL20^K498A (Homo sapiens, UniProt Q9Y2M5, K498A)
T4 sequence (Q9Y2M5 317-603 K498A): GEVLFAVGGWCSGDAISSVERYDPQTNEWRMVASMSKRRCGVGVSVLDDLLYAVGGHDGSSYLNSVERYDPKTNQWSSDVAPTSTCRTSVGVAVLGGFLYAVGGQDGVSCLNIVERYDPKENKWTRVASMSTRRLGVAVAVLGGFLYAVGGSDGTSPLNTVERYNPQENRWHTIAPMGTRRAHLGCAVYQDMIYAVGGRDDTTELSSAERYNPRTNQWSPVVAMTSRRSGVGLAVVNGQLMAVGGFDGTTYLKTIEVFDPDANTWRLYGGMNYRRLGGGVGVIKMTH

T5: KLHL20^L592G (Homo sapiens, UniProt Q9Y2M5, L592G)
T5 sequence (Q9Y2M5 317-603 L592G): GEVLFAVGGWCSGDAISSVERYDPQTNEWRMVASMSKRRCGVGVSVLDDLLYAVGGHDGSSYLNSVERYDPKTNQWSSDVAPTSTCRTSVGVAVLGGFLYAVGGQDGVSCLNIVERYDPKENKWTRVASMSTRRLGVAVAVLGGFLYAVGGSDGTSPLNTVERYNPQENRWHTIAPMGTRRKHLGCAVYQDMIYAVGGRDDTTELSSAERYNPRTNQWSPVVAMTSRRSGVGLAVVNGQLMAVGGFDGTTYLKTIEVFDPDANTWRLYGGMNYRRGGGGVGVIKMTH

T6: KLHL20 Kelch domain (human, UniProt Q9Y2M5 317-603)
T6 sequence (looked up): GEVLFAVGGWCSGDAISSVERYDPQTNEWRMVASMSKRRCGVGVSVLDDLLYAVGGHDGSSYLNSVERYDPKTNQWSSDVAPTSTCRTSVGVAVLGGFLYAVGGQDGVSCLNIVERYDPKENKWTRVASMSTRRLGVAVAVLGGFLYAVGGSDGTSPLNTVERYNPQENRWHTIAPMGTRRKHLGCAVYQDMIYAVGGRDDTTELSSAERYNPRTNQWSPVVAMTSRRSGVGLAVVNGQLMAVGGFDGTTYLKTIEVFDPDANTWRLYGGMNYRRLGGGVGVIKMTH


Legend:
KLHL20^H499G = biological target: T1, KLHL20^H499G; assay: FP binding to KLHL20 Kelch mutant H499G; conditions: FITC-labeled BTR2000
KLHL12 = biological target: T2, KLHL12; type: binding; conditions: PC3 lysates, immobilized compound
How it was run: (§1)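 Biotinylated test compound (430 nM) was captured on BSA-blocked NeutrAvidin magnetic beads for 1 h at 4°C. Beads were incubated with PC3 lysate diluted 1:7 to 1.6 mg/mL total protein in TBS, 1 mM DTT, 0.1% BSA and protease/phosphatase inhibitors for 1 h at 4°C. After three TBS/DTT/BSA washes, bound proteins were eluted in Laemmli buffer with 5% BME for Western blotting.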

KLHL20 [1] = biological target: T3, KLHL20; assay: MS-based proteomics of pull-down eluates from PC3 lysates; type: binding; conditions: N = 3, control called PGL control in Table S1
How it was run: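 NeutrAvidin Dynabeads were blocked with 0.1% BSA for 2 h at 4°C and loaded with 430 nM biotinylated compound for 1 h at 4°C. PC3 lysate (1:7 diluted, 1.6 mg/mL total protein, TBS/1 mM DTT/0.1% BSA/inhibitors) was bound for 1 h at 4°C. Beads were washed three times, eluted in Laemmli/5% BME and in-gel trypsin-digested. Eluates were analysed by LC-MS/MS with label-free quantification.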

KLHL20^K498A = biological target: T4, KLHL20^K498A; assay: FP binding to KLHL20 Kelch mutant K498A; conditions: FITC-labeled BTR2000
How it was run: (§2)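 His-tagged wild-type or quick-change point-mutant KLHL20 Kelch domain was expressed in E. coli Rosetta (DE3) (0.3 mM IPTG, 18°C overnight). It was Ni-NTA purified and dialysed into TBS pH 7.5 with 1 mM DTT. Protein at 0–15 μM was incubated with 20 nM FITC-labelled peptide for 30 min at 4°C in 1× TBS/1 mM DTT. FP was read at 485/528 nm; LAAAV peptide served as negative control.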

KLHL20 [2] = biological target: T3, KLHL20; type: binding; conditions: PC3 lysates, immobilized compound
How it was run: as §1

KLHL20^L592G = biological target: T5, KLHL20^L592G; assay: FP binding to KLHL20 Kelch mutant L592G; conditions: FITC-labeled BTR2000
How it was run: as §2

BRD2, BRD3, and BRD4 = assay: Degradation of BET proteins BRD2, BRD3 and BRD4 in PC3 cells; type: cell-based, human; conditions: 5 μM, 4 h
How it was run: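 PC3 cells in DMEM with 10% FBS were plated in 24-well plates 24 h before dosing. They got fresh medium with 5 μM test compound or reference degraders, or DMSO as reference, for 4 h. Cells were washed in TBS/0.05% Tween 20 and lysed in Tris pH 7.5, NaCl, deoxycholate, glycerol, Triton X-100 and inhibitor buffer. BET proteins were read by Western blot.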

MDA-MB-231 cells = assay: Cell proliferation, CellTiter-Glo 2.0, MDA-MB-231; type: cell-based, human; conditions: MDA-MB-231, 24h, 72h and 96h
How it was run: (§3)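 Cells kept in DMEM with 10% FBS and seeded in 96-well plates at 50% confluency 24 h before treatment. Medium was then replaced with fresh medium holding the test compound at varying concentrations, or an equal volume of DMSO as negative control. Viable cell titre was read at the end of treatment by CellTiter-Glo 2.0 luminescence.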

PC3 cells = assay: Cell proliferation, CellTiter-Glo 2.0, PC3; type: cell-based, human; conditions: PC3, 24, 72, and 96 h
How it was run: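 PC3 prostate cancer cells in DMEM with 10% FBS were seeded in 96-well plates at 50% confluency 24 h beforehand. They were switched to fresh medium with different concentrations of test compound or reference degraders (DMSO-volume negative control) for 24, 72 and 96 h. Cell titre was measured by CellTiter-Glo 2.0 luminescence; SD, N = 3.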

hTERT-BJ1 cells = assay: Cytotoxicity in normal human cell line, CellTiter-Glo 2.0; type: cell-based; conditions: hTERT-BJ1, 24h, 72h and 96h
How it was run: as §3

KLHL20 Kelch domain = biological target: T6, KLHL20 Kelch domain; assay: fluorescence polarisation

| Molecule | enrichment / binding of KLHL20 in pull-down (KLHL20 [2]) | BET protein degradation (BRD2, BRD3, and BRD4) | Kd (KLHL20 Kelch domain) [nM] | other results |
| --- | --- | --- | --- | --- |
| CC(C)C[C@@H]1NC(=O)[C@H](CC(=O)O)NC(=O)[C@@H]2CCCN2C(=O)[C@@H](NC(=S)Nc2ccc3c(c2)C(=O)OC32c3ccc(O)cc3Oc3cc(O)ccc32)CSCc2cccc(c2)CSC[C@@H](C(N)=O)NC1=O [BTR2000] ({FITC}-CPDLC-NH2; linker 1-5 via mXylylene) | successfully enriched KLHL20 | – | – | binding to KLHL20 H499 mutant relative to wild type (KLHL20^H499G): more prominent loss in binding; enrichment of KLHL12 in pull-down (KLHL12): not KLHL12; log2 fold change BTR2000/CPGAC of KLHL20 (KLHL20 [1]): 11; binding to KLHL20^K498A relative to wild type (KLHL20^K498A): important for BTR2000 binding; binding to KLHL20^L592G relative to wild type (KLHL20^L592G): more prominent loss in binding |
| CPGAC: cyclized double-mutant of BTR2000 used as pull-down control ({Lys(Biotin)-PEG3′}-CPGAC-NH2; linker 1-5 via mXylylene) | no binding to KLHL20 | – | – | – |
| Cc1ncsc1-c1ccc(CNC(=O)[C@@H]2C[C@@H](O)CN2C(=O)[C@@H](NC(=O)COCCOCCOCCNC(=O)C[C@@H]2N=C(c3ccc(Cl)cc3)c3c(sc(C)c3C)-n3c(C)nnc32)C(C)(C)C)cc1 [MZ1] | – | showed efficacy | – | cell growth inhibition (MDA-MB-231 cells): higher efficiency than BTR2004; cell growth inhibition (PC3 cells): higher efficiency than BTR2004; normal cell cytotoxicity (hTERT-BJ1 cells): some degree of cytotoxicity |
| Cc1sc2c(c1C)C(c1ccc(Cl)cc1)=N[C@@H](CC(=O)NCCCCNC(=O)COc1cccc3c1C(=O)N(C1CCC(=O)NC1=O)C3=O)c1nnc(C)n1-2 (stereo partly shown) [dBET1] | – | showed efficacy | – | normal cell cytotoxicity (hTERT-BJ1 cells): some degree of cytotoxicity |
| cyclized CPDAC: BTR2000 with the leucine mutated; KLHL20-binding deficient cyclized peptide (CPDAC-NH2; linker 1-5 via mXylylene) | no binding to KLHL20 | – | – | – |
| COc1cc(C(=O)NCCOCCOCCOCCNC(=O)C[C@@H]2N=C(c3ccc(Cl)cc3)c3c(sc(C)c3C)-n3c(C)nnc32)ccc1NC(=O)[C@@H]1N[C@@H](CC(C)(C)C)[C@](C#N)(c2ccc(Cl)cc2F)[C@H]1c1cccc(Cl)c1F [A1874] | – | not effective; also recorded: ineffective | – | – |
| cyclized CPGLC: BTR2000 with the aspartic acid mutated; KLHL20-binding deficient cyclized peptide ({Lys(Biotin)-PEG3′}-CPGLC-NH2; linker 1-5 via mXylylene) | no binding to KLHL20 | – | – | – |
| {FITC}-LPDLV-NH2 [FITC-labeled linear LPDLV peptide] | – | – | > 5000 | – |
| {FITC}-CPDLVC-NH2 (linker 1-6 via mXylylene) [FITC-labeled macrocycle CPDLVC] | – | – | ~600 | – |
| {FITC}-CPDLC-NH2 (linker 1-5 via mXylylene) [FITC-labeled BTR2000 (macrocycle CPDLC)] | – | – | ~600 | – |
